The text below walks through data of ChEMBL document CHEMBL1145475, “Expression and purification of an active form of the Mycobacterium leprae DNA gyrase and its inhibition by quinolones” (Antimicrob Agents Chemother, 2007).

A word on the IC50: it is the concentration needed to halve the response being measured.

Each structure is given as a SMILES string. The source made the active and inactive calls. The rule behind the calls is not given here.

The test system of assay [1] is Mycobacterium leprae. The experiment in a line: Inhibition of Mycobacterium leprae recombinant DNA gyrase expressed in Escherichia coli assessed as inhibition of pBR322 DNA supercoiling. In short, it runs like this:
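His-tagged M. leprae GyrA and GyrB were expressed separately in E. coli, purified by nickel chelate chromatography, and reconstituted (1 U gyrase). Substrate was 0.4 μg relaxed pBR322 in 40 mM Tris-HCl pH 7.5, 25 mM KCl, 20 mM Mg acetate, 2 mM spermidine, 4 mM DTT, tRNA, BSA, and 3 mM ATP, run 1 h at 30°C.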

Assay [2] relates to Mycobacterium leprae. The experiment in a line: Effect on Mycobacterium leprae recombinant DNA gyrase expressed in Escherichia coli assessed as enhancement of supercoiled pBR322 DNA cleavage.
The subject of assay [3] is Mycobacterium leprae. The experiment in a line: Antibacterial activity in Mycobacterium leprae infected mouse foot-pad model assessed as parasite killing at 50 mg/kg/day after 9 months. In kind it is functional.
The subject of assay [4] is Mycobacterium leprae. The experiment in a line: Antibacterial activity against Mycobacterium leprae at 5 ug/mL after 11 to 18 days. In kind it is functional.
Assay [5] concerns Mycobacterium leprae. The experiment in a line: Antibacterial activity in Mycobacterium leprae infected mouse foot-pad model assessed as parasite killing at >150 mg/kg/day after 9 months. The class given is functional.
The subject of assay [6] is Mycobacterium leprae. The experiment in a line: Antibacterial activity in Mycobacterium leprae infected mouse foot-pad model assessed as parasite killing at 15 mg/kg/day after 9 months. In kind it is functional.
Assay [7] relates to Mycobacterium leprae. The experiment in a line: Antibacterial activity in Mycobacterium leprae infected mouse foot-pad model assessed as parasite killing at >300 mg/kg/day after 9 months. The class given is functional.
Assay [8] relates to Mycobacterium leprae. The experiment in a line: Antibacterial activity in Mycobacterium leprae infected mouse foot-pad model assessed as parasite killing at 150 mg/kg/day after 9 months. The class given is functional.
Assay [9] deals with Mycobacterium leprae. The experiment in a line: Antibacterial activity in Mycobacterium leprae infected mouse foot-pad model assessed as parasite killing at 25 mg/kg/day after 9 months. In kind it is functional.

In the case of `CCn1cc(C(=O)O)c(=O)c2cc3c(cc21)OCO3` [OXOLINIC ACID], the concentration for half-maximal inhibition (IC50) in assay [1] was 170 µg/mL. Besides, in [2], the outcome was inactive.
Turning to `CCn1cc(C(=O)O)c(=O)c2ccc(C)nc21` [NALIDIXIC ACID], the IC50 in assay [1] is 300 µg/mL. Besides, in assay [2], the result was inactive.
As to `C[C@H]1NCc2cc(-c3ccc4c(=O)c(C(=O)O)cn(C5CC5)c4c3OC(F)F)ccc21` [GARENOXACIN], the IC50 in assay [1] stood at 3.5 µg/mL. Also, the CC25 in [2] turned out to be 3 µg/mL.
For the compound `CC1CN(c2cc3c(cc2F)c(=O)c(C(=O)O)cn3-c2ccc(F)cc2F)CCN1` (stereo not drawn) [TEMAFLOXACIN], the figures for the Activity in assay [3] and in assay [4] were over 99% and 29, respectively. In addition, the IC50 in [1] turned out to be 26 µg/mL. Besides, in [2], the CC25 was found to be 11 µg/mL.
For `O=C(O)c1cn(C2CC2)c2cc(N3CCNCC3)c(F)cc2c1=O` [CIPROFLOXACIN], in assay [1], the IC50 is 3.5 µg/mL. In addition, the Activity in assay [5] is given as over 99%; in assay [4], 32.
Consider `C[C@H]1COc2c(N3CCN(C)CC3)c(F)cc3c(=O)c(C(=O)O)cn1c23.C[C@H]1COc2c(N3CCN(C)CC3)c(F)cc3c(=O)c(C(=O)O)cn1c23.O` [LEVOFLOXACIN], for which the IC50 in assay [1] was found to be 7 µg/mL. The CC25 in assay [2] came to 3 µg/mL.
For `C[C@@H]1CN(c2c(F)c(N)c3c(=O)c(C(=O)O)cn(C4CC4)c3c2F)C[C@H](C)N1` [SPARFLOXACIN], in assay [1], the IC50 amounted to 5 µg/mL. In addition, in assay [6], the Activity was over 99%. Also, in assay [2], the CC25 was 1 µg/mL.
With `NC1CCN(c2c(F)cc3c(=O)c(C(=O)O)cn(C4CC4)c3c2Cl)C1` (stereo not drawn) [CLINAFLOXACIN], the IC50 in assay [1] was 3 µg/mL. Besides, the CC25 in [2] is 0.6 µg/mL.
Taken in the same sequence, the figures for `COc1c(N2CCNC(C)C2)c(F)cc2c(=O)c(C(=O)O)cn(C3CC3)c12` (stereo not drawn) [GATIFLOXACIN] were 2 µg/mL and 1 µg/mL.
Take `CCn1cc(C(=O)O)c(=O)c2cc(F)c(N3CCN(C)CC3)cc21` [PEFLOXACIN]: the figures for the Activity in assay [7] and in assay [4] were over 99% and 29, respectively. Further, the IC50 in assay [1] came out at 23 µg/mL.
Regarding `CC1COc2c(N3CCN(C)CC3)c(F)cc3c(=O)c(C(=O)O)cn1c23` (stereo not drawn) [OFLOXACIN], the IC50 in [1] was found to be 10 µg/mL. Further, the CC25 in assay [2] is 10 µg/mL. The Activity is recorded as 20 in assay [4] and over 99% in assay [8].
Consider `N[C@@H]1CN(c2c(F)cc3c(=O)c(C(=O)O)cn([C@@H]4C[C@@H]4F)c3c2Cl)CC12CC2` [SITAFLOXACIN ANHYDROUS], for which the IC50 in [1] amounted to 1 µg/mL. In addition, in assay [2], the CC25 came to 0.5 µg/mL. The Activity in [9] was over 99%.
Regarding `COc1c(N2C[C@@H]3CCCN[C@@H]3C2)c(F)cc2c(=O)c(C(=O)O)cn(C3CC3)c12` [MOXIFLOXACIN], in [8], the Activity is reported as over 99%.
